From article PMC7316614 (ACS nano, 2020)
Peptide text beside a SMILES is read from it.

Tests used:
[1] = Solubility of the enzymatic product; format: physicochemical; settings: direct suspension of the enzymatic product
HeLa cells [2] = assay: Cell viability / cytotoxicity; format: cell-based; settings: Flag-(C16)2 alone, 48h
Outline: (§1)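 HeLa and HepG2 grown in MEM with 10% (vol/vol) FBS and 0.5% (vol/vol) each penicillin and streptomycin, at 37 °C under 5% CO2. IC50 taken on the 2nd day of exposure to the test compound. Means ± SD from n > 3 independent experiments; significance by t-test.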

HS-5 cells [3] = assay: Cell viability / cytotoxicity; format: cell-based
enterokinase (ENTK) = enterokinase (ENTK) (Homo sapiens, UniProt P98073); assay: Enzymatic cleavage by ENTK; format: biochemical; settings: Flag-(C16)2 at 200 μM (above CMC), Figure S7D
HepG2 cells [4] = assay: Cell viability / cytotoxicity; format: cell-based
Outline: as §1

HepG2 cells [5] = assay: Mitochondrial accumulation, fluorescence imaging with MitoTracker; format: cell-based; settings: Flag-(C16)2, 48h
Drug loading efficiency = format: physicochemical; settings: determined from the LE%
AML12 cells = assay: Cell viability / cytotoxicity; format: cell-based
Self-assembly = format: physicochemical; settings: 50 μM
[6] = tested on: cytochrome c in HepG2 cells; assay: Cytochrome c in cytosol, Western blot; format: cell-based; settings: 100, 50, 25 μM, 48 h
Outline: (§2)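 Cells were exposed to the test compound for 48 h (HepG2: 100, 50, 25 and 0 μM). The cytosol fraction was blotted for cytochrome c. Protein was quantified by Coomassie, and 20 μg per lane was run on SDS-PAGE and transferred to PVDF. Bands were quantified by densitometry. Data are means ± SD, n > 3, t-test.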

HeLa cells [7] = assay: Mitochondrial membrane potential by Rhodamine 123; format: cell-based; settings: 48h, Rhodamine 123, Figure S15
HepG2 cells [8] = assay: Mitochondrial membrane potential by Rhodamine 123; format: cell-based; settings: 50 μM, 48 h
[9] = Critical micelle concentration; format: physicochemical; settings: Figure S6
[10] = tested on: cytochrome c in HeLa cells; assay: Cytochrome c in cytosol, Western blot; format: cell-based; settings: different concentration, Figure S17
Outline: as §2

HS-5 cells [11] = assay: Multidrug resistance; format: cell-based; settings: normal cell line, Figure S5

Chain of enterokinase (ENTK) (P98073 whole entry, species assumed): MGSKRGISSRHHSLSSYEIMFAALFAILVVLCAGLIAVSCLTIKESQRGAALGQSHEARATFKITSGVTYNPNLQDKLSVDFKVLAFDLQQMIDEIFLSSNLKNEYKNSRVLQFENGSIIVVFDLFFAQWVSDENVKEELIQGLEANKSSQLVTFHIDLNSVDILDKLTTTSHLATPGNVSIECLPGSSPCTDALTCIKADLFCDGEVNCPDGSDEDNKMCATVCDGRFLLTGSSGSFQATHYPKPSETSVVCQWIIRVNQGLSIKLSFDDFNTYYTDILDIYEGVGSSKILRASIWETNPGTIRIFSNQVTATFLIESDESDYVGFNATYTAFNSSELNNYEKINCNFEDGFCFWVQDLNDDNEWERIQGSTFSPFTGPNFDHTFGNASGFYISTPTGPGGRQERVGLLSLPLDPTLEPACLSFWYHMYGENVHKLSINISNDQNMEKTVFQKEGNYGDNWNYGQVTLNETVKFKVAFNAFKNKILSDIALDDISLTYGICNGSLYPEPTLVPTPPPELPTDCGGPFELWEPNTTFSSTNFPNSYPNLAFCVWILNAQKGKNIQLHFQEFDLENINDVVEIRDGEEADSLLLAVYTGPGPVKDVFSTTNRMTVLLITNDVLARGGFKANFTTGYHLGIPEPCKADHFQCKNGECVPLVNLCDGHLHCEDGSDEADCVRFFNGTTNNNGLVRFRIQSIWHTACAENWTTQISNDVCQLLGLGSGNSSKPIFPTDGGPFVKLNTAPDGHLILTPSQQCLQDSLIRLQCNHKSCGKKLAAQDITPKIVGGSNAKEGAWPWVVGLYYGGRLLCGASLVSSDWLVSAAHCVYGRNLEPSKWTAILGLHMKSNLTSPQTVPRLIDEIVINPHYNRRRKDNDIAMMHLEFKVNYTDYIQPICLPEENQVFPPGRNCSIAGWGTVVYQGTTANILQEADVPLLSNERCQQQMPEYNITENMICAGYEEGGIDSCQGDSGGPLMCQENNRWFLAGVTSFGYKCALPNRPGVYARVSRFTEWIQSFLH

## Gly-Glu-(C16)2
[1]
  solubility: poor solubility

## CCCCCCCCCCCCCCCCNC(=O)CC[C@H](NC(=O)CNC(=O)[C@H](CCCCN)NC(=O)[C@H](CC(=O)O)NC(=O)[C@H](CC(=O)O)NC(=O)[C@H](CC(=O)O)NC(=O)[C@H](CC(=O)O)NC(=O)[C@H](CCCCN)NC(=O)[C@H](Cc1ccc(O)cc1)NC(=O)[C@@H](N)CC(=O)O)C(=O)NCCCCCCCCCCCCCCCC [Flag-(C16)2] (HELM PEPTIDE1{D.Y.K.D.D.D.D.K.G.E.[CCCCCCCCCCCCCCCCN[*:1]]}|CHEM1{[CCCCCCCCCCCCCCCCN[*:1]]}$PEPTIDE1,CHEM1,10:R3-1:R1$$$V2.0)
HeLa cells [2]
  cell viability, HeLa: decrease of cell viability
HS-5 cells [3]
  cell death, HS-5: hardly induces cell death
Enterokinase (ENTK)
  hydrolysis by ENTK: hydrolyzes
HepG2 cells [4]; Flag-(C16)2 alone, 48h
  cell viability, HepG2: decrease of cell viability
HepG2 cells [5]
  mitochondrial morphology, HepG2: fragmental mitochondria
Drug loading efficiency
  encapsulation capacity (EC): 66.7 μg CLRP in per mg Flag-(C16)2 micelles
AML12 cells
  cell death, AML12: hardly induces cell death
Self-assembly; ENTK, 24 h, 37 °C, static light scattering
  self-assembly after adding ENTK: larger micelle-like aggregates
Self-assembly; before ENTK
  self-assembly in solution: self-assembles into nanoparticles
[6]
  cytochrome c in the cytosol, HepG2: increased cytochrome c
HeLa cells [7]
  mitochondrial membrane potential, HeLa: reduced mitochondrial membrane potential
HepG2 cells [8]
  mitochondrial membrane potential, HepG2: reduced mitochondrial membrane potential
[9]
  critical micelle concentration (CMC): 43 µM
[10]
  cytochrome c in the cytosol, HeLa: increased cytochrome c

## O=C(N[C@H](CO)[C@H](O)c1ccc([N+](=O)[O-])cc1)C(Cl)Cl [CLRP, chloramphenicol, reference compound]
HS-5 cells [11]
  change of MDR, HS-5: Neither CLRP nor CLRP mixed with Flag-(C16)2 significantly change the MDR
HepG2 cells [4]; free CLRP alone, Figure 2A
  cell viability, HepG2: hardly suppresses the viability
